Results: ChEMBL document CHEMBL1123757, “Selective thromboxane synthetase inhibitors and antihypertensive agents. New derivatives of 4-hydrazino-5H-pyridazino[4,5-b]indole, 4-hydrazinopyridazino[4,5-a]indole, and related compounds” (J Med Chem, 1987)

Tests used:
Homo sapiens [1] = organism: Homo sapiens; experiment: In vitro inhibition of platelet aggregation induced by DD (PRP incubated for 5 minutes at 37 degree C) at 10e-5 M;No significance; format: functional
In short: (§1)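 Human venous blood anticoagulated with 3.8% sodium citrate (1:9). PRP from centrifugation at 800 rpm for 10 min at room temperature. Count adjusted with PPP to […]. Compound in saline with 10% ethylene glycol is added to PRP and incubated at 37 °C before the agonist. Agonists: ADP 2×10^-5 M, AA 0.6 mM, PGH2 2.8 μM, adrenaline 0.6 μM. Born absorbance aggregometry; n = 5.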

Rattus norvegicus [2] = experiment: Antihypertensive activity in spontaneously hypertensive rats (SHR) measured by percentage fall in arterial pressure (AP) at 25 mg/kg administered perorally at 5 h; No significance; format: functional, organism-based; parameters: dose 25 mg/kg; details: Artery
In short: (§2)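 Oral dosing at 2.5 mL/kg to unanesthetized male and female Okamoto-strain SHR (8 weeks old, 300–350 g, systolic pressure ≥190 mmHg, heart rate 400–650 beats/min), five per dose. Vehicle was normal saline or saline with 0.2% (carboxymethyl)cellulose and 1.0% Tween 80. AP measured on the tail by mechanical transduction at set times; expressed as percentage fall from control.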

Rattus norvegicus [3] = experiment: Antihypertensive activity in spontaneously hypertensive rats (SHR) measured by percentage fall in arterial pressure (AP) at 5 mg/kg administered perorally at 24 h; No significance; format: functional, organism-based; parameters: dose 5 mg/kg; details: Artery; in short: as §2
Rattus norvegicus [4] = experiment: Antihypertensive activity in spontaneously hypertensive rats (SHR) measured by percentage fall in arterial pressure (AP) at 5 mg/kg administered perorally at 5 h; No significance; format: functional, organism-based; parameters: dose 5 mg/kg; details: Artery; in short: as §2
Rattus norvegicus [5] = experiment: Antihypertensive activity in spontaneously hypertensive rats (SHR) measured by percentage fall in cardiac rhythm (CR) at 5 mg/kg administered perorally at 24 h; No significance; format: functional, organism-based; parameters: dose 5 mg/kg; details: Heart
In short: (§3)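 Conscious SHR (Okamoto strain), 8 weeks old, male and female, 300–350 g, systolic BP ≥190 mmHg, CR 400–650 beats/min. Given ip or po at 2.5 mL/kg in normal saline or saline with 0.2% (carboxymethyl)cellulose and 1.0% Tween 80. Tail AP and CR recorded by mechanical transduction at 1, 3, 5 and 24 h, five animals per dose. Effect expressed as % fall versus control.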

Homo sapiens [6] = organism: Homo sapiens; experiment: In vitro inhibition of platelet aggregation induced by AA (PRP incubated for 60 minutes at 37 degree C) at 10e-5 M;No significance; format: functional; in short: as §1
Rattus norvegicus [7] = experiment: Antihypertensive activity in spontaneously hypertensive rats (SHR) measured by percentage fall in arterial pressure (AP) at 1 mg/kg administered intraperitoneally at 24 h; No significance; format: functional, organism-based; parameters: dose 1 mg/kg; details: Artery
In short: (§4)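 Unanesthetized Okamoto-strain SHR, male and female, 8 weeks old, 300–350 g, systolic pressure ≥190 mmHg, heart rate 400–650 beats/min; five animals per dose. Given ip at 2.5 mL/kg, dissolved or suspended in normal saline or saline with 0.2% (carboxymethyl)cellulose and 1.0% Tween 80. Tail AP and CR recorded by mechanical transduction at set times; reported as percentage fall from control.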

Rattus norvegicus [8] = experiment: Antihypertensive activity in spontaneously hypertensive rats (SHR) measured by percentage fall in cardiac rhythm (CR) at 25 mg/kg administered intraperitoneally at 1 h;No significance; format: functional, organism-based; parameters: dose 25 mg/kg; details: Heart; in short: as §4
Rattus norvegicus [9] = experiment: Antihypertensive activity in spontaneously hypertensive rats (SHR) measured by percentage fall in cardiac rhythm (CR) at 25 mg/kg administered perorally at 5 h; No significance; format: functional, organism-based; parameters: dose 25 mg/kg; details: Heart; in short: as §3
Rattus norvegicus [10] = experiment: Antihypertensive activity in spontaneously hypertensive rats (SHR) measured by percentage fall in cardiac rhythm (CR) at 5 mg/kg administered intraperitoneally at 1 h;No significance; format: functional, organism-based; parameters: dose 5 mg/kg; details: Heart; in short: as §3
Rattus norvegicus [11] = experiment: Antihypertensive activity in spontaneously hypertensive rats (SHR) measured by percentage fall in cardiac rhythm (CR) at 5 mg/kg administered intraperitoneally at 24 h; No significance; format: functional, organism-based; parameters: dose 5 mg/kg; details: Heart; in short: as §3
Rattus norvegicus [12] = experiment: Antihypertensive activity in spontaneously hypertensive rats (SHR) measured by percentage fall in arterial pressure (AP) at 25 mg/kg administered perorally at 24 h; No significance; format: functional, organism-based; parameters: dose 25 mg/kg; details: Artery; in short: as §2
Rattus norvegicus [13] = experiment: Antihypertensive activity in spontaneously hypertensive rats (SHR) measured by percentage fall in cardiac rhythm (CR) at 25 mg/kg administered perorally at 3 h;No significance; format: functional, organism-based; parameters: dose 25 mg/kg; details: Heart; in short: as §3
Rattus norvegicus [14] = experiment: Antihypertensive activity in spontaneously hypertensive rats (SHR) measured by percentage fall in cardiac rhythm (CR) at 5 mg/kg administered intraperitoneally at 3 h;No significance; format: functional, organism-based; parameters: dose 5 mg/kg; details: Heart; in short: as §3
Rattus norvegicus [15] = experiment: Antihypertensive activity in spontaneously hypertensive rats (SHR) measured by percentage fall in cardiac rhythm (CR) at 5 mg/kg administered perorally at 3 h;No significance; format: functional, organism-based; parameters: dose 5 mg/kg; details: Heart; in short: as §3
Rattus norvegicus [16] = experiment: Antihypertensive activity in spontaneously hypertensive rats (SHR) measured by percentage fall in cardiac rhythm (CR) at 25 mg/kg administered intraperitoneally at 24 h;No significance; format: functional, organism-based; parameters: dose 25 mg/kg; details: Heart; in short: as §4
Rattus norvegicus [17] = experiment: Antihypertensive activity in spontaneously hypertensive rats (SHR) measured by percentage fall in arterial pressure (AP) at 1 mg/kg administered intraperitoneally at 5 h; No significance; format: functional, organism-based; parameters: dose 1 mg/kg; details: Artery; in short: as §4
Rattus norvegicus [18] = experiment: Antihypertensive activity in spontaneously hypertensive rats (SHR) measured by percentage fall in cardiac rhythm (CR) at 25 mg/kg administered perorally at 24 h; No significance; format: functional, organism-based; parameters: dose 25 mg/kg; details: Heart; in short: as §3
Rattus norvegicus [19] = experiment: Antihypertensive activity in spontaneously hypertensive rats (SHR) measured by percentage fall in cardiac rhythm (CR) at 5 mg/kg administered perorally at 5 h; No significance; format: functional, organism-based; parameters: dose 5 mg/kg; details: Heart; in short: as §3
Rattus norvegicus [20] = experiment: Percent fall in systolic blood pressure, directly measured on carotid (iv on the jugular vein) of spontaneously hypertensive rats at 1 mg/kg after 180 minutes; No significance; format: functional, organism-based; parameters: dose 1 mg/kg; details: Artery
In short: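 Anesthetized (sodium pentobarbital, 70 mg/kg) male and female Okamoto SHR, 8 weeks old, 300–350 g. Given iv into the jugular vein in normal saline. Arterial pressure and cardiac rhythm are recorded directly from the carotid by polygraph at set times after dosing. Each is expressed as percent change from the pre-dose control value.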

CCOc1ccc2[nH]c3c(NN)nncc3c2c1
inactive: inhibition (Homo sapiens [1]) No significant values | Decrease in AP (Rattus norvegicus [2]) No significant values | Decrease in AP (Rattus norvegicus [3]) No significant values | Decrease in AP (Rattus norvegicus [4]) No significant values | Decrease in CR (Rattus norvegicus [5]) No significant values | inhibition (Homo sapiens [6]) No significant values | Decrease in AP (Rattus norvegicus [7]) No significant values | Decrease in CR (Rattus norvegicus [8]) No significant values | Decrease in CR (Rattus norvegicus [9]) No significant values | Decrease in CR (Rattus norvegicus [10]) No significant values | Decrease in CR (Rattus norvegicus [11]) No significant values | Decrease in blood pressure (Rattus norvegicus [12]) No significant values | Decrease in blood pressure (Rattus norvegicus [13]) No significant values | Decrease in blood pressure (Rattus norvegicus [14]) No significant values | Decrease in blood pressure (Rattus norvegicus [15]) No significant values | Decrease in CR (Rattus norvegicus [16]) No significant values | Decrease in AP (Rattus norvegicus [17]) No significant values | Decrease in AP (Rattus norvegicus [18]) No significant values | Decrease in AP (Rattus norvegicus [19]) No significant values | Decrease in AP (Rattus norvegicus [20]) No significant values
